Activity calls are given as the source filed them. The rule behind the calls is not given here.
Key:
[1] = Inhibition of bovine testes DPP9 assessed as pNA release from Ala-Pro- p-nitroanilide substrate pre-incubated with enzyme for 15 min prior to substrate addition by […]; design: species or system Bos taurus
[2] = molecular target: Dipeptidyl peptidase 2 (Homo sapiens, UniProt Q9UHL4); assay: Inhibition of human seminal plasma DPP2 assessed as pNA release from Lys-Ala-p-nitroanilide substrate pre-incubated with enzyme for 15 min prior to substrate addition by […]
[3] = molecular target: Dipeptidyl peptidase 4 (Homo sapiens, UniProt P27487); assay: Inhibition of human seminal plasma DPP4 assessed as pNA release from Gly-Pro-p-nitroanilide substrate pre-incubated with enzyme for 15 min prior to substrate addition by […]
[4] = molecular target: Prolyl endopeptidase (Sus scrofa, UniProt P23687); assay: Inhibition of pig PREP expressed in Escherichia coli using Z-Gly-Pro-p-nitroanilide substrate
[5] = molecular target: T1, Prolyl endopeptidase FAP (Mus musculus, UniProt P97321); assay: Inhibition of mouse recombinant FAP expressed in HEK293 cells assessed as pNA release from Ala-Pro-p-nitroanilide pre-incubated with enzyme for 15 mins prior to substrate addition by […]; assay type: cell-based
T1 sequence (P97321 whole entry): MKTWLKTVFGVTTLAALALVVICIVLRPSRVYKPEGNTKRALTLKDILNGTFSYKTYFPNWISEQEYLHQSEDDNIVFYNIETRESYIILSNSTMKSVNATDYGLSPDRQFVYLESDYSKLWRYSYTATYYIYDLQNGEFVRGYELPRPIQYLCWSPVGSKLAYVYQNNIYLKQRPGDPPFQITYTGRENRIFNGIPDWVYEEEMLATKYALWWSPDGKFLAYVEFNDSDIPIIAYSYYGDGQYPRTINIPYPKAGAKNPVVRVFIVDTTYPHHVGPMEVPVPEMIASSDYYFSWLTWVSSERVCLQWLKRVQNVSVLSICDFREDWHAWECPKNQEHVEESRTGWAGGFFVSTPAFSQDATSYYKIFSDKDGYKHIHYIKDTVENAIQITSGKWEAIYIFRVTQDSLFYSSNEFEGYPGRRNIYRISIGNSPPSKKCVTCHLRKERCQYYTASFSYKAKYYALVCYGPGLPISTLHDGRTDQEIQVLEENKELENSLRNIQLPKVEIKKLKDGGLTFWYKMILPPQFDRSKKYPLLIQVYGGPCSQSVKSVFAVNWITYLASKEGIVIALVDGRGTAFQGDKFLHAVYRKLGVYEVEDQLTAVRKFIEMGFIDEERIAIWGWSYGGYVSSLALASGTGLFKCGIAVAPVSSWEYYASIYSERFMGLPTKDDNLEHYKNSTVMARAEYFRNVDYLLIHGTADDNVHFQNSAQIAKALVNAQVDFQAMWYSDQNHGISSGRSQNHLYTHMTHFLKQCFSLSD

[6] = molecular target: T2, Prolyl endopeptidase (Homo sapiens) (UniProt P48147); assay: Inhibition of PREP in human SH-SY5Y cellular model of synucleinopathy over-expressing alpha-synuclein assessed as reduction in late apoptotic level 0.1 to 9 uM incubated for 3 days under oxidative stress condition by high content multiparametric method
T2 sequence (whole entry): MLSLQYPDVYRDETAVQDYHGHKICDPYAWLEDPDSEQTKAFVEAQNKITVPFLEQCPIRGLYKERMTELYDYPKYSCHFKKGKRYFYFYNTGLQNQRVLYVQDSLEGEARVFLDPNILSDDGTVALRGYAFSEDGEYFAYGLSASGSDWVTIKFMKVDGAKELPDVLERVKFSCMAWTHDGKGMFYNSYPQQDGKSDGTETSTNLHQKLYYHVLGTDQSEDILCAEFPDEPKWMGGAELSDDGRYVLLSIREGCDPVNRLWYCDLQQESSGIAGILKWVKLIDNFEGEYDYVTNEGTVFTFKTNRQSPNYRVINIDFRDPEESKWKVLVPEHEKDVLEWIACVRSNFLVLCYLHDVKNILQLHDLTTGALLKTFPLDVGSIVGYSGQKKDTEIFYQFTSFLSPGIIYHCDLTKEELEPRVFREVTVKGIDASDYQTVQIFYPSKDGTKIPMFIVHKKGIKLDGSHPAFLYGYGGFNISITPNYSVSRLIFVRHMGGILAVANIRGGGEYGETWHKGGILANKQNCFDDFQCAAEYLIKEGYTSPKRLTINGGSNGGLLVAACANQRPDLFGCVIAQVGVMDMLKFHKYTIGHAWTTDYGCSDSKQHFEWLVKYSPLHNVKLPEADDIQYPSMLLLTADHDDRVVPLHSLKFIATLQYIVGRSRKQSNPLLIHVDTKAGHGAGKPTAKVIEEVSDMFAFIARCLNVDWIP
Summary of the method: (§1)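 SH-SY5Y neuroblastoma cells overexpressing α-SYN were incubated with inhibitor for 3 days under oxidative stress from H₂O₂ plus FeCl₂. Aggregates were detected by thioflavin S staining. Late apoptosis was scored as nuclear condensation and fragmentation. Quantification used automated high-content imaging. Values are % of cells relative to the 1% DMSO control. Significance was tested by ANOVA with Dunnett's post-test (5% level).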

[7] = molecular target: T2, Prolyl endopeptidase (Homo sapiens); assay: Inhibition of PREP in human SH-SY5Y cellular model of synucleinopathy over-expressing alpha-synuclein assessed as reduction in alpha-synuclein aggregation 0.1 to 9 uM incubated for 3 days under oxidative stress condition by high content multiparametric method; summary of the method: as §1

Prolyl endopeptidase, sequence (P23687 whole entry): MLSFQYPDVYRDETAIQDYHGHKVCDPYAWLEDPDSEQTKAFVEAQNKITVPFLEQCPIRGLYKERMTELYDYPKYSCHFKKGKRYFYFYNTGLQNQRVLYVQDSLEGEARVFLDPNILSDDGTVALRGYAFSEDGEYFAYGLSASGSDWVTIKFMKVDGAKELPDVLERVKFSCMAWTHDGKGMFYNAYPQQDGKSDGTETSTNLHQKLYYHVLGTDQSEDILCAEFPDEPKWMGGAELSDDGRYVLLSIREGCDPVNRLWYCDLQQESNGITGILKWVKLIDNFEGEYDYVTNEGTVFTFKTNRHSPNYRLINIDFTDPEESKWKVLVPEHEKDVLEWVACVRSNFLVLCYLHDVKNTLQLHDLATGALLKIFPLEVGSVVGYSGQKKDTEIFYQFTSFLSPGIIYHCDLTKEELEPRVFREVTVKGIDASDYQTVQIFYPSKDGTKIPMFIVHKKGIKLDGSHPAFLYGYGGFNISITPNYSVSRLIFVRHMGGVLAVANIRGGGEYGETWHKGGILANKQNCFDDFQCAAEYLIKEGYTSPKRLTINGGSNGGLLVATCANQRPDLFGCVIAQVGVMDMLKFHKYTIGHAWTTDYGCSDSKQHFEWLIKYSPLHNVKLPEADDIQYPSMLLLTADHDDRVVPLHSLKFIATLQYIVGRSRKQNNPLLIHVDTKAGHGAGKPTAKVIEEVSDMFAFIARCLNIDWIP
Dipeptidyl peptidase 4, sequence (P27487 whole entry): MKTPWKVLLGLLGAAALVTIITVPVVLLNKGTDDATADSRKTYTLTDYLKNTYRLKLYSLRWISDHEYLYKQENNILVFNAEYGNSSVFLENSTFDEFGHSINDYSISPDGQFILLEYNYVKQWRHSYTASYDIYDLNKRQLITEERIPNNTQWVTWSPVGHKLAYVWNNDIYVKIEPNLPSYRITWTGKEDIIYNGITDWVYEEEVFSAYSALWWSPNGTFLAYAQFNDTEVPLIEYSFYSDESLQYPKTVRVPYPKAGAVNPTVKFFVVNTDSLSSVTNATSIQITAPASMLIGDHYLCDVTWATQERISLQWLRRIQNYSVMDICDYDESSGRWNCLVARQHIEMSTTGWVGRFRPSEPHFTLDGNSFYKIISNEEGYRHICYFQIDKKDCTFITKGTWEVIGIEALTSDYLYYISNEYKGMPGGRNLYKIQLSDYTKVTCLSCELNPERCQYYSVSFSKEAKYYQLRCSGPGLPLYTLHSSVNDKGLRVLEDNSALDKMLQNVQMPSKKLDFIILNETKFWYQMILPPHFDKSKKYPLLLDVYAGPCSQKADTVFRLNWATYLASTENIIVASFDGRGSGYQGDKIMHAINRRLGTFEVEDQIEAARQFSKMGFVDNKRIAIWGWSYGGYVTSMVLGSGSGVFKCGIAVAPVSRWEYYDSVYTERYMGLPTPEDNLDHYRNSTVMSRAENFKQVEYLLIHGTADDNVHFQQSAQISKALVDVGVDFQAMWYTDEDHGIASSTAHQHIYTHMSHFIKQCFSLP

O=C([C@@H]1C[C@H](n2cc(-c3ccccc3)nn2)CN1C(=O)CCCc1ccccc1)N1CCCC1
IC50 [1]: > 100 µM
IC50 [2]: > 100 µM
IC50 [3]: > 100 µM
IC50 [4]: 0.17 µM

O=C([C@@H]1C[C@@H](n2cc(-c3ccccc3)nn2)CN1C(=O)CCCc1ccccc1)N1CCCC1
IC50 [1]: > 50 µM
IC50 [2]: > 100 µM
IC50 [3]: > 100 µM
IC50 [4]: 0.542 µM

O=C([C@@H]1C[C@H](n2cc(-c3ccccn3)nn2)CN1C(=O)OCc1ccccc1)N1CCCC1
IC50 [1]: 53 µM
IC50 [2]: > 100 µM
IC50 [3]: > 100 µM
IC50 [5]: > 100 µM
IC50 [4]: 0.357 µM

O=C([C@@H]1CCCN1C(=O)OCc1ccccc1)N1CCCC1
IC50 [1]: > 100 µM
IC50 [2]: > 100 µM
IC50 [3]: > 100 µM
IC50 [5]: > 100 µM

NCc1cn([C@H]2C[C@@H](C(=O)N3CCCC3)N(C(=O)CCCc3ccccc3)C2)nn1
IC50 [1]: > 100 µM
IC50 [2]: > 10 µM
IC50 [3]: > 100 µM
IC50 [5]: > 100 µM
IC50 [4]: 0.17 µM

N#C[C@@H]1CCCN1C(=O)[C@@H]1C[C@H](N=[N+]=[N-])CN1C(=O)CCCc1ccccc1
inhibition [6]: Active
inhibition [7]: Active
IC50 [1]: > 100 µM
IC50 [2]: > 100 µM
IC50 [3]: > 100 µM
IC50 [5]: > 100 µM
IC50 [4]: 0.003 µM

Cn1cnc(-c2cn([C@H]3C[C@@H](C(=O)N4CCCC4)N(C(=O)CCCc4ccccc4)C3)nn2)c1
IC50 [4]: 0.09 µM

O=C([C@@H]1C[C@H](n2cc(-c3ccc(Br)cc3)nn2)CN1C(=O)CCCc1ccccc1)N1CCCC1
IC50 [1]: > 10 µM
IC50 [2]: > 100 µM
IC50 [3]: > 100 µM
IC50 [5]: > 100 µM
IC50 [4]: 0.014 µM

O=C([C@@H]1C[C@H](n2cc(CN3CCNCC3)nn2)CN1C(=O)CCCc1ccccc1)N1CCCC1
IC50 [1]: 1.3 µM
IC50 [2]: > 100 µM
IC50 [3]: > 100 µM
IC50 [5]: > 100 µM
IC50 [4]: 0.1 µM

CC(C)(C)OC(=O)N1CCN(Cc2cn([C@H]3C[C@@H](C(=O)N4CCCC4)N(C(=O)CCCc4ccccc4)C3)nn2)CC1
IC50 [1]: 0.6 µM
IC50 [2]: > 100 µM
IC50 [3]: > 100 µM
IC50 [5]: > 100 µM
IC50 [4]: 0.11 µM

O=C([C@@H]1C[C@H](n2cc(-c3ccccc3Cl)nn2)CN1C(=O)CCCc1ccccc1)N1CCCC1
IC50 [1]: > 100 µM
IC50 [2]: > 10 µM
IC50 [3]: > 100 µM
IC50 [5]: > 5 µM
IC50 [4]: 0.023 µM

C[Si](C)(C)c1cn([C@H]2C[C@@H](C(=O)N3CCCC3)N(C(=O)OCc3ccccc3)C2)nn1
IC50 [1]: > 100 µM
IC50 [2]: > 100 µM
IC50 [3]: > 100 µM
IC50 [5]: > 100 µM
IC50 [4]: 0.956 µM

N#C[C@@H]1CCCN1C(=O)[C@@H]1CCCN1C(=O)CCCc1ccccc1
IC50 [1]: > 100 µM
IC50 [2]: > 100 µM
IC50 [3]: > 100 µM
IC50 [5]: > 10 µM

O=C([C@@H]1C[C@H](n2cc(-c3ccccc3)nn2)CN1C(=O)OCc1ccccc1)N1CCCC1
IC50 [1]: > 100 µM
IC50 [2]: > 100 µM
IC50 [3]: > 100 µM
IC50 [4]: 0.478 µM

O=C([C@@H]1C[C@H](n2cc(-c3ccc(F)cc3F)nn2)CN1C(=O)CCCc1ccccc1)N1CCCC1
IC50 [1]: > 10 µM
IC50 [2]: > 100 µM
IC50 [3]: > 100 µM
IC50 [5]: > 5 µM
IC50 [4]: 0.024 µM

CC(C)(C)OC(=O)NCc1cn([C@H]2C[C@@H](C(=O)N3CCCC3)N(C(=O)OCc3ccccc3)C2)nn1
IC50 [1]: > 10 µM
IC50 [2]: > 100 µM
IC50 [3]: > 100 µM
IC50 [5]: > 100 µM
IC50 [4]: 0.141 µM

CC(C)(C)OC(=O)NCc1cn([C@@H]2C[C@@H](C(=O)N3CCCC3)N(C(=O)CCCc3ccccc3)C2)nn1
IC50 [1]: > 100 µM
IC50 [2]: > 100 µM
IC50 [3]: > 100 µM
IC50 [5]: > 100 µM
IC50 [4]: 0.28 µM

O=C([C@@H]1C[C@H](n2cc(-c3ccccn3)nn2)CN1C(=O)CCCc1ccccc1)N1CCCC1
IC50 [1]: > 100 µM
IC50 [2]: > 100 µM
IC50 [3]: > 100 µM
IC50 [5]: > 100 µM
IC50 [4]: 0.069 µM

CN(C)Cc1cn([C@H]2C[C@@H](C(=O)N3CCCC3)N(C(=O)CCCc3ccccc3)C2)nn1
IC50 [1]: > 10 µM
IC50 [2]: > 100 µM
IC50 [3]: > 100 µM
IC50 [4]: 0.024 µM

O=C([C@@H]1C[C@H](n2cc(COCc3ccccc3)nn2)CN1C(=O)CCCc1ccccc1)N1CCCC1
IC50 [1]: > 100 µM
IC50 [2]: > 100 µM
IC50 [3]: > 100 µM
IC50 [4]: 0.131 µM

CC(C)(C)OC(=O)NCc1cn([C@H]2C[C@@H](C(=O)N3CCC[C@H]3C#N)N(C(=O)CCCc3ccccc3)C2)nn1
inhibition [6]: Active
inhibition [7]: Active
IC50 [1]: > 100 µM
IC50 [2]: > 100 µM
IC50 [3]: > 100 µM
IC50 [5]: > 100 µM
IC50 [4]: 0.009 µM

O=C([C@@H]1C[C@H](n2cc(CN3CCOCC3)nn2)CN1C(=O)CCCc1ccccc1)N1CCCC1
IC50 [1]: 1.1 µM
IC50 [2]: > 100 µM
IC50 [3]: > 50 µM
IC50 [5]: > 100 µM
IC50 [4]: 0.24 µM

O=C([C@@H]1C[C@H](n2cc(-c3ccc(F)cc3)nn2)CN1C(=O)CCCc1ccccc1)N1CCCC1
IC50 [1]: > 100 µM
IC50 [2]: > 100 µM
IC50 [3]: > 100 µM
IC50 [4]: 0.033 µM

O=C([C@@H]1CCCN1C(=O)CCCc1ccccc1)N1CCCC1
IC50 [1]: > 100 µM
IC50 [2]: > 100 µM
IC50 [3]: > 100 µM
IC50 [5]: > 100 µM

O=C([C@@H]1C[C@H](n2cc(C3CC3)nn2)CN1C(=O)CCCc1ccccc1)N1CCCC1
IC50 [1]: > 10 µM
IC50 [2]: > 100 µM
IC50 [3]: > 100 µM
IC50 [5]: > 100 µM
IC50 [4]: 0.039 µM

O=C([C@@H]1C[C@H](n2cc(-c3ccc(F)c(F)c3)nn2)CN1C(=O)CCCc1ccccc1)N1CCCC1
IC50 [1]: < 100 µM
IC50 [2]: > 10 µM
IC50 [3]: > 100 µM
IC50 [5]: > 5 µM
IC50 [4]: 0.0172 µM

[N-]=[N+]=N[C@H]1C[C@@H](C(=O)N2CCCC2)N(C(=O)OCc2ccccc2)C1
IC50 [1]: > 100 µM
IC50 [2]: > 100 µM
IC50 [3]: > 100 µM
IC50 [5]: > 100 µM
IC50 [4]: 0.364 µM

CC(C)(C)OC(=O)NCc1cn([C@H]2C[C@@H](C(=O)N3CCCC3)N(C(=O)CCCc3ccccc3)C2)nn1
IC50 [1]: > 100 µM
IC50 [2]: > 100 µM
IC50 [3]: > 100 µM
IC50 [5]: > 100 µM
IC50 [4]: 0.032 µM

[N-]=[N+]=N[C@H]1C[C@@H](C(=O)N2CCCC2)N(C(=O)CCCc2ccccc2)C1
IC50 [1]: > 100 µM
IC50 [2]: > 100 µM
IC50 [3]: > 100 µM
IC50 [5]: > 100 µM
IC50 [4]: 0.142 µM

O=C([C@@H]1C[C@H](n2ccnn2)CN1C(=O)OCc1ccccc1)N1CCCC1
IC50 [1]: 67 µM
IC50 [2]: > 100 µM
IC50 [3]: > 100 µM
IC50 [5]: > 100 µM
IC50 [4]: 1.16 µM

[N-]=[N+]=N[C@@H]1C[C@@H](C(=O)N2CCCC2)N(C(=O)CCCc2ccccc2)C1
IC50 [1]: > 100 µM
IC50 [2]: > 100 µM
IC50 [3]: > 100 µM
IC50 [5]: > 100 µM
IC50 [4]: 0.304 µM

O=C([C@@H]1C[C@H](n2cc(C3CCCCC3)nn2)CN1C(=O)CCCc1ccccc1)N1CCCC1
IC50 [1]: > 100 µM
IC50 [2]: > 100 µM
IC50 [3]: > 100 µM
IC50 [5]: > 5 µM
IC50 [4]: 0.147 µM
